pIC50, pKi: −log10 of the molar value. Starred links: 1 amine or outer side, 2 acyl side, 3 side chain; linkers in the order of their positions; H or OH if unused. Non-standard residues stand in square brackets, D forms with d. Residues, ends and D or L forms follow the SMILES beside them. X1 = CSCC[C@H](CN([C@@H](Cc1ccccc1)C(=O)[*:2])[*:1])N[*:3]; Tle = CC(C)(C)[C@H](N)C(=O)O; NBuGly = CCCCNCC(=O)O
Legend:
[1] = target: Delta-type opioid receptor (Mus musculus) (UniProt P32300); experiment: Ratio of antagonistic activity against delta receptors in mouse vas deferens in presence and absence of delta agonist DPDPE; assay type: functional
Method in brief: (§1)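 Agonist log dose-response curves were run with and without a fixed antagonist level. Ke was derived from the ratio of the IC50 values.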

[2] = target: Delta-type opioid receptor (Mus musculus) (UniProt P32300); experiment: Ratio of antagonistic activity against delta receptors in mouse vas deferens in presence and absence of delta agonist DL-II; assay type: functional; method in brief: as §1
[3] = target: Delta-type opioid receptor (Mus musculus) (UniProt P32300); experiment: Ratio of antagonistic activity against delta receptors in mouse vas deferens in presence and absence of delta agonist DADLE; assay type: functional; method in brief: as §1
Mus musculus = species on record: Mus musculus; experiment: In vitro inhibitory concentration against electrically induced contraction of mouse vas deferens (MVD); assay type: functional
Method in brief: (§2)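 Electrically stimulated isolated tissue: longitudinal muscle strips of Hartley guinea pig ileum (250-300 g) for GPI, vas deferens of male ddY mouse (25-35 g) for MVD. IC50 read from log dose-response curves of contraction inhibition.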

[4] = target: Delta-type opioid receptor (Mus musculus) (UniProt P32300); experiment: Ratio of antagonistic activity against delta receptors in mouse vas deferens in presence and absence of delta agonist deltorphin; assay type: functional; method in brief: as §1
[5] = target: Delta-type opioid receptor (Rattus norvegicus, UniProt P33533); experiment: Inhibition of [3H]-DADLE binding to rat brain delta receptor
Method in brief: (§3)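 Crude rat brain synaptosomal fraction (600 μg protein/mL) in 50 mM Tris-HCl pH 7.4 with BSA, bacitracin, bestatin and soybean trypsin inhibitor. Radioligand [3H]DAGO (μ) or [3H]DADLE (δ) at 2 nM. The δ assay also held 2.6 μM [Nα-MePhe3,D-Pro4]morphiceptin to block μ sites. Nonspecific binding with 1 μM unlabeled ligand. Incubated 60 min at 25 °C, filtered on PEI-soaked GF/B, counted by scintillation. Ki from IC50 by Cheng-Prusoff; mean of three.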

[6] = target: Opioid receptors; mu & delta (Rattus norvegicus) (UniProt P33533+P33535); experiment: Relative binding affinity for mu and delta opioid receptors; assay type: protein assay
Cavia porcellus = species on record: Cavia porcellus; experiment: In vitro inhibitory concentration against electrically induced contraction of guinea pig ileum (GPI); assay type: functional; method in brief: as §2
[7] = target: Delta-type opioid receptor (Mus musculus) (UniProt P32300); experiment: Ratio of antagonistic activity against delta receptors in mouse vas deferens in presence and absence of delta agonist leu-enkephalin; assay type: functional; method in brief: as §1
[8] = IC50 ratio measured as the IC50 values of GPI to that of MVD.; assay type: functional
Mu-type opioid receptor = Mu-type opioid receptor (Rattus norvegicus, UniProt P33535); experiment: Inhibition of [3H]DAGO binding to rat brain Opioid receptor mu 1; method in brief: as §3
[9] = target: Mu-type opioid receptor (Cavia porcellus) (UniProt P97266); experiment: Ratio of antagonistic activity against mu receptors in guinea pig ileum in presence and absence of mu agonist dermorphin; assay type: functional, tissue-based; method in brief: as §1
[10] = target: Mu-type opioid receptor (Cavia porcellus) (UniProt P97266); experiment: Ratio of antagonistic activity against mu receptors in guinea pig ileum in presence and absence of mu agonist DAGO; assay type: functional, tissue-based; method in brief: as §1

Chain of Mu-type opioid receptor (Cavia porcellus) (P97266 whole entry): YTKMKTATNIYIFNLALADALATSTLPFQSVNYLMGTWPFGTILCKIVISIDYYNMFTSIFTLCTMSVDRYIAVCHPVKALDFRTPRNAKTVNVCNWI
Chain of Delta-type opioid receptor (Mus musculus) (P32300 whole entry): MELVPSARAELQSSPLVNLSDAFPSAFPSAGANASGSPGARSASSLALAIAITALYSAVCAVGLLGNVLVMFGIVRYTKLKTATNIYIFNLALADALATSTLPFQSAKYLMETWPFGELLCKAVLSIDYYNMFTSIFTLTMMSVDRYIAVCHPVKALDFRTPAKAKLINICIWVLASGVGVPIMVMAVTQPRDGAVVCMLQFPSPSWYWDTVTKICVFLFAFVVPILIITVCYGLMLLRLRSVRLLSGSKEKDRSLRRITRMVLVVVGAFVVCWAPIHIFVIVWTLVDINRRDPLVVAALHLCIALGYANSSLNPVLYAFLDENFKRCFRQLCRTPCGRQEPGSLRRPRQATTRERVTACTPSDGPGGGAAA
Chain of Mu-type opioid receptor (P33535 whole entry): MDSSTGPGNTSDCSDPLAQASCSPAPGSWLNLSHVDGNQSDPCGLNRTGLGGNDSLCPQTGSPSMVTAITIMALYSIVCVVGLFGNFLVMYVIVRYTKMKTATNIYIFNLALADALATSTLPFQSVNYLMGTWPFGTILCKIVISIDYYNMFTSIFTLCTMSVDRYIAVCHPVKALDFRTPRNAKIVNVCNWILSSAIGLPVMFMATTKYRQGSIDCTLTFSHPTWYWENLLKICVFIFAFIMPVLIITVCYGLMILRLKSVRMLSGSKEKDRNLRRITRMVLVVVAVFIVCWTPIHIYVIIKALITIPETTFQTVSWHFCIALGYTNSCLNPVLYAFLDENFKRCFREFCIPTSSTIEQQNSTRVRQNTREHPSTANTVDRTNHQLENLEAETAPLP
Chain of Opioid receptors; mu & delta (Rattus norvegicus) (P33533 whole entry, looked up): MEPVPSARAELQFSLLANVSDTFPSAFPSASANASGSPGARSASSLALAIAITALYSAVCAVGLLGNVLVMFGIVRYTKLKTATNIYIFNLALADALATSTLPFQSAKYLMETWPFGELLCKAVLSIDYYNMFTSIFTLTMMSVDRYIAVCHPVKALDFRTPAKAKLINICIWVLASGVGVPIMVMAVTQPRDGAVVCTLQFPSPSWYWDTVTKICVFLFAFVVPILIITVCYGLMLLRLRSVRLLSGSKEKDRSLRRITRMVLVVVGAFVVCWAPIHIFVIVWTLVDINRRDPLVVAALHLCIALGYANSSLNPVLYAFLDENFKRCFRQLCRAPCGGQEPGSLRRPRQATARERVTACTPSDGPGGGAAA
Chain of Opioid receptors; mu & delta (Rattus norvegicus) (P33535 whole entry, looked up): as the sequence (P33535 whole entry) above
Chain of Delta-type opioid receptor (P33533 whole entry): as the sequence (P33533 whole entry, looked up) above

CSCC[C@H](NC(=O)[C@@H](NC(=O)[C@H](Cc1c[nH]cn1)NC(=O)[C@H](Cc1ccccc1)NC(=O)[C@@H](CCSC)NC(=O)[C@@H](N)Cc1ccc(O)cc1)C(C)(C)C)C(=O)N[C@@H](CC(=O)O)C(N)=O
Ke [1]: 311 nM
Ke [2]: 17.2 nM
Ke [3]: 15.8 nM
pIC50 (Mus musculus; Mus musculus): 5.61
Ke [4]: 16.1 nM
pKi [5]: 8.02
Ki ratio [6]: 40
pIC50 (Cavia porcellus; Cavia porcellus, Ileum): 5.92
Ke [7]: 18.4 nM
Ratio [8]: 0.5
pKi (Mu-type opioid receptor): 6.42

CSCC[C@@H](NC(=O)[C@@H](N)Cc1ccc(O)cc1)C(=O)N[C@@H](Cc1ccccc1)C(=O)N[C@@H](Cc1c[nH]cn1)C(=O)N[C@@H](CC(C)C)C(=O)N(CC(=O)N[C@@H](CC(=O)O)C(N)=O)CC(C)C
pIC50 (Mus musculus; Mus musculus): 8.63
Ke [9]: 165 nM
pKi [5]: 9.07
Ki ratio [6]: 68
pIC50 (Cavia porcellus; Cavia porcellus, Ileum): 5.41
Ratio [8]: 1640
Ke [10]: 138 nM
pKi (Mu-type opioid receptor): 7.24

CCCCN(CC(=O)N[C@@H](CC(=O)O)C(N)=O)C(=O)[C@@H](NC(=O)[C@H](Cc1c[nH]cn1)NC(=O)[C@H](Cc1ccccc1)NC(=O)[C@@H](CCSC)NC(=O)[C@@H](N)Cc1ccc(O)cc1)C(C)(C)C
pIC50 (Mus musculus; Mus musculus): 5.72
Ke [9]: 554 nM
pKi [5]: 7.91
Ki ratio [6]: 12
pIC50 (Cavia porcellus; Cavia porcellus, Ileum): 5.78
Ratio [8]: 0.9
Ke [10]: 520 nM
pKi (Mu-type opioid receptor): 6.82

CCCCN(CC(=O)N[C@@H](CC(=O)O)C(N)=O)C(=O)[C@H](CC(C)C)NC(=O)[C@H](Cc1c[nH]cn1)NC(=O)[C@H](Cc1ccccc1)NC[C@@H](CCSC)NC(=O)[C@@H](N)Cc1ccc(O)cc1 (H-[X1](Tyr)HL[NBuGly]D-NH2)
pIC50 (Mus musculus; Mus musculus): 7.59
Ki ratio [6]: 76
pIC50 (Cavia porcellus; Cavia porcellus, Ileum): 6.37
Ratio [8]: 16

CCCCN(CC(=O)N[C@@H](CC(=O)O)C(N)=O)C(=O)[C@H](CC(C)C)NC(=O)[C@H](Cc1c[nH]cn1)NC(=O)[C@H](Cc1ccccc1)NC(=O)[C@@H](CCSC)NC(=O)[C@@H](N)Cc1ccc(O)cc1
pIC50 (Mus musculus; Mus musculus): 9.25
pKi [5]: 10.40
Ki ratio [6]: 18200
pIC50 (Cavia porcellus; Cavia porcellus, Ileum): 6.24
Ratio [8]: 1030
pKi (Mu-type opioid receptor): 6.09

CC[C@H](C)N(CC(=O)N[C@@H](CC(=O)O)C(N)=O)C(=O)[C@H](CC(C)C)NC(=O)[C@H](Cc1c[nH]cn1)NC(=O)[C@H](Cc1ccccc1)NC(=O)[C@@H](CCSC)NC(=O)[C@@H](N)Cc1ccc(O)cc1 (stereo in doubt; 6b) [listing 1 of 2 here]
Ki ratio [6]: 9690
Ratio [8]: 844

CC[C@H](C)N(CC(=O)N[C@@H](CC(=O)O)C(N)=O)C(=O)[C@H](CC(C)C)NC(=O)[C@H](Cc1c[nH]cn1)NC(=O)[C@H](Cc1ccccc1)NC(=O)[C@@H](CCSC)NC(=O)[C@@H](N)Cc1ccc(O)cc1 (stereo in doubt; 6a) [listing 1 of 2 here]
Ki ratio [6]: 8730
Ratio [8]: 777

CCCCN(CC(=O)N[C@@H](CC(=O)O)C(N)=O)C(=O)[C@H](CC(C)C)NC(=O)[C@H](Cc1cnc[nH]1)NC(=O)[C@H](Cc1ccccc1)NC[C@@H](CCSC)NC(=O)[C@@H](N)Cc1ccc(O)cc1 (H-[X1](Tyr)HL[NBuGly]D-NH2)
pKi [5]: 8.72
pKi (Mu-type opioid receptor): 6.84

CCCCN(CC(=O)N[C@@H](CC(=O)O)C(N)=O)C(=O)[C@@H](NC(=O)[C@H](Cc1c[nH]cn1)NC(=O)[C@H](Cc1ccccc1)NC[C@@H](CCSC)NC(=O)[C@@H](N)Cc1ccc(O)cc1)C(C)(C)C (H-[X1](Tyr)H[Tle][NBuGly]D-NH2)
pIC50 (Mus musculus; Mus musculus): 7.38
Ki ratio [6]: 61
pIC50 (Cavia porcellus; Cavia porcellus, Ileum): 6.00
Ratio [8]: 23

CSCC[C@H](NC(=O)[C@H](C)NC(=O)[C@H](Cc1c[nH]cn1)NC(=O)[C@H](Cc1ccccc1)NC(=O)[C@@H](CCSC)NC(=O)[C@@H](N)Cc1ccc(O)cc1)C(=O)N[C@@H](CC(=O)O)C(N)=O
Ke [3]: 598 nM
pIC50 (Mus musculus; Mus musculus): 6.39
Ke [4]: 632 nM
pKi [5]: 8.77
Ki ratio [6]: 78
pIC50 (Cavia porcellus; Cavia porcellus, Ileum): 6.67
Ke [7]: 721 nM
Ratio [8]: 0.5
pKi (Mu-type opioid receptor): 6.88

CC[C@H](C)N(CC(=O)N[C@@H](CC(=O)O)C(N)=O)C(=O)[C@H](CC(C)C)NC(=O)[C@H](Cc1c[nH]cn1)NC(=O)[C@H](Cc1ccccc1)NC(=O)[C@@H](CCSC)NC(=O)[C@@H](N)Cc1ccc(O)cc1 (stereo in doubt; 6b) [listing 2 of 2 here]
pIC50 (Mus musculus; Mus musculus): 9.12
pKi [5]: 10.05
pIC50 (Cavia porcellus; Cavia porcellus, Ileum): 6.19
pKi (Mu-type opioid receptor): 6.10

CSCC[C@H](NC(=O)[C@H](CC(C)C)NC(=O)[C@H](Cc1cnc[nH]1)NC(=O)[C@H](Cc1ccccc1)NC(=O)[C@@H](CCSC)NC(=O)[C@@H](N)Cc1ccc(O)cc1)C(=O)N[C@@H](CC(=O)O)C(N)=O (H-Y[dM]FHLMD-NH2)
pIC50 (Mus musculus; Mus musculus): 9.03
pKi [5]: 9.72
pIC50 (Cavia porcellus; Cavia porcellus, Ileum): 6.20
pKi (Mu-type opioid receptor): 6.66

Oc1ccc2c3c1O[C@H]1c4[nH]c5ccccc5c4C[C@@]4(O)[C@@H](C2)N(CC2CC2)CC[C@]314
Ke [1]: 0.65 nM
Ke [2]: 0.67 nM
Ke [3]: 0.67 nM
Ke [9]: 151 nM
Ke [4]: 0.65 nM
Ke [7]: 0.94 nM
Ke [10]: 52.2 nM

CSCC[C@@H](NC(=O)[C@@H](N)Cc1ccc(O)cc1)C(=O)N[C@@H](Cc1ccccc1)C(=O)N[C@@H](Cc1c[nH]cn1)C(=O)N[C@@H](CC(C)C)C(=O)N[C@H](C(=O)N[C@@H](CC(=O)O)C(N)=O)C(C)(C)C
pIC50 (Mus musculus; Mus musculus): 8.89
pKi [5]: 9.34
Ki ratio [6]: 589
pIC50 (Cavia porcellus; Cavia porcellus, Ileum): 6.49
Ratio [8]: 254
pKi (Mu-type opioid receptor): 6.57

CCCCN(CC(=O)N[C@@H](CC(=O)O)C(N)=O)C(=O)[C@@H](NC(=O)[C@H](Cc1cnc[nH]1)NC(=O)[C@H](Cc1ccccc1)NC[C@@H](CCSC)NC(=O)[C@@H](N)Cc1ccc(O)cc1)C(C)(C)C (H-[X1](Tyr)H[Tle][NBuGly]D-NH2)
pKi [5]: 8.59
pKi (Mu-type opioid receptor): 6.80

CC[C@H](C)N(CC(=O)N[C@@H](CC(=O)O)C(N)=O)C(=O)[C@H](CC(C)C)NC(=O)[C@H](Cc1c[nH]cn1)NC(=O)[C@H](Cc1ccccc1)NC(=O)[C@@H](CCSC)NC(=O)[C@@H](N)Cc1ccc(O)cc1 (stereo in doubt; 6a) [listing 2 of 2 here]
pIC50 (Mus musculus): 9.06
pKi [5]: 10.00
pIC50 (Cavia porcellus): 6.16
pKi (Mu-type opioid receptor): 6.07
